Screening data from PubChem BioAssay.
Hits are enriched below; roughly 3.4% of the tested compounds scored in any of these assays.
CHRM1 agonist – human M1 muscarinic receptor agonism. P11229. activation, % at 3 µM. 360,000 tested, 0.33% active. CHO-K1 hM1, Fluo-8 calcium fluorescence, agonist mode; 0% DMSO, 100% acetylcholine EC100;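 active means activation above the run's mean compound activation plus 3 SD, cut at about 16% in these data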;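 further: peak over basal fluorescence ratio within a 140 s kinetic read after compound addition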
TAAR1 antag – human TAAR1 antagonism; 360,000 tested, 1.5% active; CHO RD-HGA16 TAAR1, Fluo-8 calcium fluorescence, antagonist; inhibition, % at 3 µM; Q96RJ0; AID 624466;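 active means inhibition above a per-plate cutoff, the mean inhibition of test compounds on that plate plus 3 SD, cut at about 49% in these data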
Target sequence (Q96RJ0 whole entry, looked up): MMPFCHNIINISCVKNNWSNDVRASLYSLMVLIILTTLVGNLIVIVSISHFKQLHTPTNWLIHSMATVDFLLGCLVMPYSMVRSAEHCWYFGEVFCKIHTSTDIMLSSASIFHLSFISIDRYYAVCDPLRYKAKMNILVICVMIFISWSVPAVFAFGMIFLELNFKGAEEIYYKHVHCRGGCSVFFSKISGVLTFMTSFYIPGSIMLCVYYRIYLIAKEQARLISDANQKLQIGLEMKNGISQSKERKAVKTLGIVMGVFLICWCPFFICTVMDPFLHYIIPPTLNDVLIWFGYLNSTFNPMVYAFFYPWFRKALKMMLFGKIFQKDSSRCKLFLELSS
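Test system – hTAAR1-expressing CHO RD-HGA16 cells, Gα16-coupled · Reagent – β-PEA at EC80 concentration, post-compound challenge · Compound dosing – 3 µM, single point · Timing – 140 s kinetic read after compound, 140 s after agonist · Detection – Fluo-8 intracellular calcium dye fluorescence, real-time kinetic reads · Control set – DMSO and EC80 PEA controls · Repeats – n of 1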
M1 PAM – potentiates human M1 receptor response to acetylcholine | P11229 | CHO-K1 hM1, Fluo-8 calcium fluorescence, ACh EC20; 0% = ACh EC20, 100% = maximal ACh | activation, % at 3 µM | 360,000 tested, 0.088% active | AID 588819; in the data active means activation above about 19%, passing the limit was not always enough
CHRM1 antagonist – antagonists of human M1 muscarinic receptor; P11229; CHO-K1 hM1, Fluo-8 calcium fluorescence, ACh EC80 antagonist; inhibition, % at 3 µM; 360,000 tested, 1.3% active; AID 588852;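 active means percent inhibition above its own plate's cutoff, namely the mean of that plate's compound wells plus 3 SD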;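 further: peak over basal fluorescence ratio during 140 s after agonist addition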
TAAR1 ag – human TAAR1 agonism; activation, % at 3 µM; 360,000 tested, 0.99% active; Q96RJ0; CHO RD-HGA16 TAAR1, Fluo-8 calcium fluorescence; vehicle wells 0%, saturating PEA agonist 100%;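 active means activation above the mean activation of all test compounds in the run plus 3 SD, cut at about 38% in these data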
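Test system: RD-HGA16 (CHO) cells co-expressing Gα16 and hTAAR1 | Doses: Single dose, 3 µM | Schedule: 17-24 h seeding, 75 min 37 °C dye, 30 min RT | Evaluation: % activation from peak over basal fluorescence ratio, DMSO-to-PEA scaled | Technique: Kinetic Fluo-8 calcium fluorescence | Benchmarks: Low control DMSO, high control PEA (EC100)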
Of the large screens only hits and unclear results are named; the others gave an inactive call.

COC(=O)c1ccc(C(C(=O)NCc2ccccc2)N(Cc2cccs2)C(=O)c2cnccn2)cc1 (stereo unspecified)	CHRM1 antagonist 20.6
CC(=O)CC(=O)O[C@@H]1C=C[C@H](NC(=O)OC(C)(C)C)C1	none (no result: CHRM1 agonist, M1 PAM, CHRM1 antagonist)
Cc1ccc(Cc2c(C)nc3nc(SCC(=O)NCCCN4CCCC4)nn3c2C)cc1	CHRM1 antagonist 28.8
COc1ccc(N2CCN(C(=O)c3ccc(C)c(NC(=O)C4=C(C)OCCS4)c3)CC2)cc1	none
O=C(CN(CC1CCCO1)C(=O)CNS(=O)(=O)c1ccc(F)cc1)NCc1ccc(F)cc1 (stereo unspecified)	none
CCCc1cc(=O)oc2c3c(cc(OCC(=O)NCc4ccccn4)c12)OC(C)(C)CC3	TAAR1 antag 49
CCOc1ccc(C(=O)Cc2cc(OC)c(OC)cc2[N+](=O)[O-])cc1	TAAR1 antag 63.3, TAAR1 ag 42.2
COC(=O)[C@H](Cc1ccccc1)NC(=O)NCCC1=CCCCC1	CHRM1 antagonist 39.1
COc1ccc(-c2cc(C(=O)N3CCN(c4ccccn4)CC3)c3ccccc3n2)cc1	TAAR1 antag 53, CHRM1 antagonist 30
COc1ccc(CCN(/C=C2\Sc3ccccc3C2=O)C(C)=O)cc1OC	none
COc1ccc(NC(=O)C(c2ccccc2F)n2c(=O)c(-c3cc4ccccc4[nH]3)nc3ccccc32)cc1 (stereo unspecified)	none (no result: CHRM1 agonist, M1 PAM, CHRM1 antagonist)
O=C(NC(=S)Nc1cccc(NC(=S)NC(=O)c2ccccc2)c1)c1ccccc1	none
O=C(CCN1C(=O)NC2(CCCC2)C1=O)Nc1ccc(-c2nc3ccccc3s2)cc1	TAAR1 antag 67.5
CC(C)(C)OC(=O)CNC(=O)c1[nH]cnc1C(=O)Nc1ccc(CNC(=O)OC(C)(C)C)cc1	TAAR1 antag 59, CHRM1 antagonist 52
O=C(CCNC(=O)c1ccc(Br)cc1)NCC1CCCO1 (stereo unspecified)	none
CC(=O)c1c(C)[nH]c(C(=O)COc2cc(C)ccc2C(C)C)c1C	TAAR1 antag 72, CHRM1 antagonist 36
CCCCNC(=O)C[C@@H]1C[C@@]2(C(=O)OCC)CCCC=C2N(CCc2ccc(OC)c(OC)c2)C1=O	none (no result: CHRM1 agonist, M1 PAM, CHRM1 antagonist)
COc1cccc(-c2ncn(CCc3ccccc3OC)c2C(C)C)c1	none (no result: CHRM1 agonist, M1 PAM, CHRM1 antagonist)
Cc1cccc(OCC(=O)OCC(=O)Nc2sccc2C(N)=O)c1	TAAR1 antag 55.5
OCC1OC(n2cnc3c(SCc4ccccc4)nc(NO)nc32)C(O)C1O (stereo unspecified)	CHRM1 antagonist 71
Cc1cc2cc(CNC(=O)c3ccc(S(=O)(=O)N4CCCC4)cc3)ccc2n1C	CHRM1 antagonist 73
CCCc1nc(SCC(=O)c2ccc3c(c2)NC(=O)CO3)[nH]c(=O)c1CC	none
C(=C\c1ccccc1)/CN1CCN(C(c2cccs2)c2nnnn2-c2ccc3c(c2)OCCO3)CC1 (stereo unspecified)	CHRM1 antagonist 90
Cn1c(=O)c2[nH]c(-c3ccc(S(=O)(=O)O)cc3)nc2n(C)c1=O	CHRM1 agonist 29
C[C@H](CO)N1C[C@H](C)[C@@H](CN(C)S(=O)(=O)c2cccs2)Oc2ccc(NC(=O)NC3CCCCC3)cc2C1=O	CHRM1 antagonist 44
COc1ccc(CCNC(=O)Nc2ccccc2[N+](=O)[O-])cc1	CHRM1 agonist 26.6
COC(=O)C[C@H]1c2ccccc2S(=O)(=O)N1Cc1ccc(OC)cc1	none
CCOc1cc(/C=C/C(=O)Nc2ccc(C(=O)NCCN(CC)CC)cc2)ccc1OCC(C)C	CHRM1 antagonist 64
CN(C)c1ccc(/C=N/NC(=O)C(=O)/C=C2\NC3(CCCC3)Cc3ccccc32)cc1	M1 PAM 26
CC(C)N(CCNC(=O)C1CCCN(c2ncnc3c2nc2n3CCCCC2)C1)Cc1ccccc1 (stereo unspecified)	CHRM1 antagonist 38.0
CCN1CCN(c2ccc(NC(=O)c3ccccc3F)cc2Cl)CC1	CHRM1 antagonist 84
C#CCN(C[C@H]1[C@H](OC(=O)NCCCCCC)[C@H](OC(=O)NCCCCCC)CN(C(=O)OC(C)C)N1C(=O)OC(C)C)S(=O)(=O)c1ccc(C)cc1	none (no result: CHRM1 agonist, M1 PAM, CHRM1 antagonist)
CCCc1nc2c3ccccc3ccn2c1Cc1ccc(OC)cc1C	none
CC1(C(=O)Nc2cnc3ccccc3c2)CCN1Cc1ccccc1OC(F)F (stereo unspecified)	TAAR1 antag 62
COc1ccc(-c2cc(C(=O)NCCCN3CCOCC3)c3ccccc3n2)cc1OC	none
CN1CCN(C2Cc3cc(Cl)ccc3Sc3cc(F)ccc32)CC1 (stereo unspecified)	CHRM1 antagonist 99
Cn1c(SCC(=O)Nc2ccccc2)nc2c([nH]c3ccccc32)c1=O	CHRM1 antagonist 35
O=C(c1cc(-c2cccs2)nc2ccccc12)N1CCN(c2ccccc2O)CC1	TAAR1 antag 58, CHRM1 antagonist 32
CCn1cc(C(=O)O)c(=O)c2cc(F)c(N3CCN(C(=O)Nc4ccccc4)CC3)cc21	none
C[C@@H]1CCCCCCCCCCC1=O	none
CCCCC(CC)C(=O)Nc1ncc([N+](=O)[O-])s1 (stereo unspecified)	CHRM1 antagonist 49.5
C[C@H](CO)N1C[C@H](C)[C@@H](CN(C)S(=O)(=O)c2cccs2)Oc2ccc(NC(=O)Cn3cnnn3)cc2C1=O	CHRM1 antagonist 26
CCCNC(=O)Cn1c(=O)/c(=C\c2ccc(-c3ccc([N+](=O)[O-])cc3)o2)s/c1=C\C(=O)C(C)(C)C	CHRM1 agonist 22, CHRM1 antagonist 37 (no result: TAAR1 antag, TAAR1 ag)
CC(C)C(C(=O)NCc1ccccc1)N1CCN(c2ccccc2F)CC1 (stereo unspecified)	none (no result: CHRM1 agonist, M1 PAM, CHRM1 antagonist)
CN(Cc1ccccc1)C1CCN(Cc2ccccc2[N+](=O)[O-])CC1	CHRM1 antagonist 90
C=CC[C@@H](CC(=O)N[C@H](CO)Cc1ccccc1)C(=O)N[C@@H](COC(=O)[C@H](CC=C)CC(=O)OC(C)(C)C)Cc1ccccc1	TAAR1 antag 50
CC(C)(C)c1cc2cccnc2n1Cc1cccc(Cl)c1	CHRM1 antagonist 31.4
CCn1cc(S(=O)(=O)Nc2ncccn2)cn1	none
O=C(O)CC(Sc1ccc(Cl)cc1)C(=O)Nc1ccccc1 (stereo unspecified)	none (no result: CHRM1 agonist, M1 PAM, CHRM1 antagonist)
CN(C)S(=O)(=O)c1cc(NC(=O)c2cc(=O)c3ccccc3o2)ccc1Cl	TAAR1 ag 44
CCCCCCCCN1C(=O)[C@H](CC(=O)NCc2ccc(C)o2)C[C@@]2(C(=O)OC)CCCCC=C12	none (no result: CHRM1 agonist, M1 PAM, CHRM1 antagonist)
O=C1/C(=C\c2cccc([N+](=O)[O-])c2O)SC(=S)N1Cc1ccccc1	none
CC(=O)OC1CCC2C3CCc4cc(OP(=O)(N5CC5)N5CC5)ccc4C3CCC12C (stereo unspecified)	none
OC(C#CCN1CCCCC1)c1ccccc1 (stereo unspecified)	none
COc1ccccc1C(=O)CC(=O)C(=O)Nc1cccc([N+](=O)[O-])c1C	none
COC(=O)Cn1cnc2c(nnn2-c2ccc(OC)cc2)c1=O	none
O=C(Nc1ccn(CCCNCc2ccccn2)c(=O)n1)OCc1ccccc1	none
